Key:
Rattus norvegicus [1] = experiment: The control period of compound (microg of Fe/15h) for urinary excretion of Iron after intravenous administration to the rats; type: functional, Urine
Summary of the method: (§1)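 Unloaded normal rats, each serving as its own control, housed in metabolic cages. Control day: 1 mL distilled water/200 g body weight iv, urine collected 15 h (5 p.m.–8 a.m.) and analyzed for iron. Next day: chelator 0.2 mmol/kg iv by tail vein under ether anesthesia in 1 mL deionized water, pH about 7 with sodium bicarbonate; urine again collected 15 h for iron.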

Rattus norvegicus [2] = experiment: The control period of compound (microg of Fe/h) for biliary excretion of Iron after intravenous administration to the rats; type: functional, Bile
Summary of the method: (§2)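 Normal (untreated) rats under pentobarbital anesthesia, bile duct cannulated with PE-10 tubing. Bile collected 30 min for the control rate, then chelator given 0.2 mmol/kg iv by tail vein in deionized water, pH about 7 with sodium bicarbonate, and bile collected a further 2 h. Bile mass measured and iron determined by atomic absorption spectrometry; rate expressed per hour. Controls received pentobarbital only.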

Rattus norvegicus [3] = experiment: The control period of compound (microg of Fe/15h) for urinary excretion of Iron after peroral administration to the rats; type: functional, Urine
Summary of the method: (§3)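 Unloaded normal rats in metabolic cages act as their own controls. Food is withdrawn at 5 p.m. on both days. Control day: 1 mL distilled water po, urine collected until 8 a.m. (15 h), food returned, urine analyzed for iron. Treatment day: chelator 1 mmol/kg po in 1 mL distilled water, then another 15 h urine collection for iron analysis.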

Rattus norvegicus [4] = experiment: The treatment period of compound (microg of Fe/15h) for urinary excretion of Iron after peroral administration to the rats; type: functional, Urine; summary of the method: as §3
Rattus norvegicus [5] = experiment: The treatment period of compound (microg of Fe/15h) for urinary excretion of Iron after intravenous administration to the rats; type: functional, Urine; summary of the method: as §1
Rattus norvegicus [6] = experiment: The treatment period of compound (microg of Fe/h) for biliary excretion of Iron after intravenous administration to the rats; type: functional, Bile; summary of the method: as §2

Compound | Control period (Rattus norvegicus [1]) | Control period (Rattus norvegicus [2]) | Control period (Rattus norvegicus [3]) | Treatment period (Rattus norvegicus [4]) | Treatment period (Rattus norvegicus [5]) | Treatment period (Rattus norvegicus [6])
Cn1cc(O)c(=O)cc1C(=O)O | 410 ng of Fe/15 h | 0.34 | 497 ng of Fe/15 h | 6740 ng of Fe/15 h | 6830 ng of Fe/15 h | 5.87
O=C(O)c1cc(=O)c(O)co1 |  | 0.35 |  |  |  | 0.46
O=c1cc(CO)n(CCS(=O)(=O)O)cc1O | 504 ng of Fe/15 h | 0.35 | 296 ng of Fe/15 h | 350 ng of Fe/15 h | 2200 ng of Fe/15 h | 9.96
Cc1c(O)c(=O)ccn1C [DEFERIPRONE] | 490 ng of Fe/15 h | 0.36 | 400 ng of Fe/15 h | 17400 ng of Fe/15 h | 8370 ng of Fe/15 h | 4.78
O=c1cc(CO)occ1O [KOJIC ACID] |  | 0.31 |  |  |  | 0.28

Source: ChEMBL document CHEMBL1127750, “Enhancement of iron excretion via monoanionic 3-hydroxypyrid-4-ones” (1994)
